Data reported in ChEMBL document CHEMBL1153755, “Convenient synthesis and antimicrobial evaluation of some novel 2-substituted-3-methylbenzofuran derivatives” (2009).
Values after ≈ are worked out from the molar mass of the structure shown. Blank lines part the entries; values can stand above or below the compound they belong to.

What was measured:
Format in all cases: functional
[1] = test system: Aspergillus fumigatus; test: Antifungal activity against Aspergillus fumigatus at 100 ug after 24 to 48 hrs by diffusion agar technique; conditions: read-out: IZ
Method in brief: (§1)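 Fungal isolates (RCMB collection) are seeded into malt extract agar (pH 5.4) and tested by hole-plate diffusion. Each 1 cm well receives 100 μL of a 5 mg/ml DMSO solution, with DMSO as control. Plates sit 1 h at 4 °C, then incubate at 28 °C. Zone diameter is measured after 24-48 h. Terbinafin is the standard.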

[2] = test system: Candida albicans; test: Antifungal activity against Candida albicans at 100 ug after 24 to 48 hrs by diffusion agar technique; conditions: read-out: IZ; method in brief: as §1
[3] = test system: Staphylococcus aureus; test: Antibacterial activity against Staphylococcus aureus at 100 ug after 24 to 48 hrs by diffusion agar technique; conditions: read-out: IZ
Method in brief: (§2)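 Hole-plate agar diffusion on nutrient agar (pH 6.2) seeded with the bacterial isolate (RCMB collection). 1 cm wells hold 100 μL of compound at 5 mg/ml in DMSO; DMSO-filled wells serve as controls. Plates are held 1 h at 4 °C, then incubated at 37 °C. Inhibition zone diameter is read after 24-48 h. Amoxicilline is the reference.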

[4] = test system: Bacillus subtilis; test: Antibacterial activity against Bacillus subtilis at 100 ug after 24 to 48 hrs by diffusion agar technique; conditions: read-out: IZ; method in brief: as §2
[5] = test system: Candida albicans; test: Antimicrobial activity against Candida albicans by serial dilution technique
[6] = test system: Aspergillus niger; test: Antifungal activity against Aspergillus niger at 100 ug after 24 to 48 hrs by diffusion agar technique; conditions: read-out: IZ; method in brief: as §1
[7] = test system: Escherichia coli; test: Antibacterial activity against Escherichia coli at 100 ug after 24 to 48 hrs by diffusion agar technique; conditions: read-out: IZ; method in brief: as §2
[8] = test system: Bacillus subtilis; test: Antimicrobial activity against Bacillus subtilis by serial dilution technique
[9] = test system: Penicillium italicum; test: Antifungal activity against Penicillium italicum at 100 ug after 24 to 48 hrs by diffusion agar technique; conditions: read-out: IZ; method in brief: as §1
[10] = test system: Syncephalastrum racemosum; test: Antifungal activity against Syncephalastrum racemosum at 100 ug after 24 to 48 hrs by diffusion agar technique; conditions: read-out: IZ; method in brief: as §1
[11] = test system: Syncephalastrum racemosum; test: Antimicrobial activity against Syncephalastrum racemosum by serial dilution technique
[12] = test system: Pseudomonas aeruginosa; test: Antibacterial activity against Pseudomonas aeruginosa at 100 ug after 24 to 48 hrs by diffusion agar technique; conditions: read-out: IZ; method in brief: as §2
[13] = test system: Aspergillus fumigatus; test: Antimicrobial activity against Aspergillus fumigatus by serial dilution technique
[14] = test system: Penicillium italicum; test: Antimicrobial activity against Penicillium italicum by serial dilution technique
[15] = test system: Aspergillus niger; test: Antimicrobial activity against Aspergillus niger by serial dilution technique
[16] = test system: Staphylococcus aureus; test: Antimicrobial activity against Staphylococcus aureus by serial dilution technique

MIC [5]: 50 µg/mL (≈ 158 µM)
SMILES: Cc1ccc(N/N=C(\C#N)C(=O)c2oc3ccccc3c2C)cc1
zone of inhibition at 100 µg/disc [1]: 12 mm
zone of inhibition at 100 µg/disc [2]: 20 mm
zone of inhibition at 100 µg/disc [3]: 4 mm
zone of inhibition at 100 µg/disc [4]: 6 mm

MIC [8]: 125 µg/mL (≈ 548 µM)
SMILES: Cc1c(C(=O)/C(C#N)=N/O)oc2ccccc12
zone of inhibition at 100 µg/disc [1]: 8 mm
zone of inhibition at 100 µg/disc [6]: 12 mm
zone of inhibition at 100 µg/disc [2]: 18 mm
zone of inhibition at 100 µg/disc [3]: 15 mm
zone of inhibition at 100 µg/disc [4]: 20 mm
zone of inhibition at 100 µg/disc [7]: 8 mm

MIC [11]: 250 µg/mL (≈ 847 µM)
SMILES: Cc1c(C(=O)Nc2ccccc2C(=O)O)oc2ccccc12
zone of inhibition at 100 µg/disc [9]: 13 mm
zone of inhibition at 100 µg/disc [10]: 22 mm
zone of inhibition at 100 µg/disc [3]: 3 mm
zone of inhibition at 100 µg/disc [4]: 12 mm

MIC [11]: 250 µg/mL (≈ 902 µM)
SMILES: Cc1c(-c2nc3ccccc3c(=O)o2)oc2ccccc12
zone of inhibition at 100 µg/disc [1]: 8 mm
zone of inhibition at 100 µg/disc [6]: 5 mm
zone of inhibition at 100 µg/disc [9]: 6 mm
zone of inhibition at 100 µg/disc [10]: 18 mm
zone of inhibition at 100 µg/disc [2]: 7 mm
zone of inhibition at 100 µg/disc [3]: 4 mm
zone of inhibition at 100 µg/disc [12]: 8 mm
zone of inhibition at 100 µg/disc [4]: 8 mm

MIC [8]: 250 µg/mL (≈ 864 µM)
SMILES: Cc1c(-c2cc(N)n(-c3ccccc3)n2)oc2ccccc12
zone of inhibition at 100 µg/disc [1]: 10 mm
zone of inhibition at 100 µg/disc [6]: 7 mm
zone of inhibition at 100 µg/disc [2]: 9 mm
zone of inhibition at 100 µg/disc [3]: 4 mm
zone of inhibition at 100 µg/disc [4]: 25 mm
zone of inhibition at 100 µg/disc [7]: 5 mm

MIC [11]: 50 µg/mL (≈ 224 µM)
SMILES: Cc1c(-c2n[nH]cc2C#N)oc2ccccc12
zone of inhibition at 100 µg/disc [1]: 20 mm
zone of inhibition at 100 µg/disc [6]: 6 mm
zone of inhibition at 100 µg/disc [10]: 30 mm
zone of inhibition at 100 µg/disc [2]: 12 mm
zone of inhibition at 100 µg/disc [3]: 10 mm
zone of inhibition at 100 µg/disc [4]: 18 mm

MIC [5]: 250 µg/mL (≈ 740 µM)
SMILES: Cc1c(C(=O)/C(C#N)=N/Nc2ccc(Cl)cc2)oc2ccccc12
zone of inhibition at 100 µg/disc [2]: 16 mm
zone of inhibition at 100 µg/disc [3]: 5 mm

MIC [15]: 250 µg/mL (≈ 979 µM)
SMILES: CCO/C=C(\C#N)C(=O)c1oc2ccccc2c1C
zone of inhibition at 100 µg/disc [1]: 19 mm
zone of inhibition at 100 µg/disc [6]: 18 mm
zone of inhibition at 100 µg/disc [9]: 10 mm
zone of inhibition at 100 µg/disc [10]: 22 mm
zone of inhibition at 100 µg/disc [2]: 10 mm
zone of inhibition at 100 µg/disc [3]: 13 mm
zone of inhibition at 100 µg/disc [4]: 7 mm

Continued, compound first:

SMILES: Cc1c(C(=O)NN/C=C(\NNC(=O)c2oc3ccccc3c2C)c2ccc(Cl)cc2)oc2ccccc12
zone of inhibition at 100 µg/disc [1]: 10 mm
zone of inhibition at 100 µg/disc [6]: 5 mm
zone of inhibition at 100 µg/disc [10]: 6 mm
zone of inhibition at 100 µg/disc [3]: 4 mm
zone of inhibition at 100 µg/disc [4]: 4 mm
zone of inhibition at 100 µg/disc [7]: 3 mm
MIC [13]: 500 µg/mL (≈ 971 µM)

SMILES: CN(C/C=C/C#CC(C)(C)C)Cc1cccc2ccccc12 [TERBINAFINE]
zone of inhibition at 100 µg/disc [1]: 30 mm
zone of inhibition at 100 µg/disc [6]: 25 mm
zone of inhibition at 100 µg/disc [9]: 20 mm
zone of inhibition at 100 µg/disc [10]: 35 mm
zone of inhibition at 100 µg/disc [2]: 30 mm

SMILES: Cc1c(C(=O)NNC(=O)c2oc3ccccc3c2C)oc2ccccc12
zone of inhibition at 100 µg/disc [1]: 4 mm
zone of inhibition at 100 µg/disc [6]: 13 mm
zone of inhibition at 100 µg/disc [9]: 12 mm
zone of inhibition at 100 µg/disc [10]: 18 mm
zone of inhibition at 100 µg/disc [2]: 6 mm
zone of inhibition at 100 µg/disc [3]: 3 mm
zone of inhibition at 100 µg/disc [4]: 12 mm
MIC [11]: 50 µg/mL (≈ 144 µM)
MIC [14]: 50 µg/mL (≈ 144 µM)

SMILES: CC1(C)S[C@@H]2[C@H](NC(=O)[C@H](N)c3ccc(O)cc3)C(=O)N2[C@H]1C(=O)O [AMOXICILLIN]
zone of inhibition at 100 µg/disc [3]: 30 mm
zone of inhibition at 100 µg/disc [12]: 20 mm
zone of inhibition at 100 µg/disc [4]: 25 mm
zone of inhibition at 100 µg/disc [7]: 30 mm

SMILES: Cc1c(C(=O)NN/C=C(\NNC(=O)c2oc3ccccc3c2C)c2ccccc2)oc2ccccc12
zone of inhibition at 100 µg/disc [3]: 15 mm
zone of inhibition at 100 µg/disc [12]: 6 mm
zone of inhibition at 100 µg/disc [4]: 14 mm
zone of inhibition at 100 µg/disc [7]: 5 mm
MIC [16]: 500 µg/mL (≈ 1040 µM)
